This is an account of results in ChEMBL document CHEMBL1268833, “Molecular docking and structure-activity relationship studies on benzothiazole based non-peptidic BACE-1 inhibitors” (Bioorg Med Chem Lett, 2010).

For test [1], the target named is T1, Beta-secretase 1 (Homo sapiens, UniProt P56817). The experiment in a line: Inhibition of human BACE1 at 50 uM by FRET assay. A digest of the protocol: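 FRET assay kit for BACE-1 activity, run per a previously described protocol; each compound was tested at 50 µM as the initial screening concentration; percent inhibition is given as the mean of duplicate measurements.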

For test [2], the target named is T1, Beta-secretase 1. The experiment in a line: Inhibition of human BACE1 by FRET assay. A digest of the protocol:
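IC50 values were measured against BACE-1 with a FRET assay kit following an earlier-described protocol; values are means of duplicate measurements.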

By inhibition is commonly meant the share of the control response that was lost under treatment. A higher inhibition goes with a strong effect. The IC50 is the concentration that gives 50% inhibition. A high value points to lower potency.

T1 sequence (P56817 whole entry): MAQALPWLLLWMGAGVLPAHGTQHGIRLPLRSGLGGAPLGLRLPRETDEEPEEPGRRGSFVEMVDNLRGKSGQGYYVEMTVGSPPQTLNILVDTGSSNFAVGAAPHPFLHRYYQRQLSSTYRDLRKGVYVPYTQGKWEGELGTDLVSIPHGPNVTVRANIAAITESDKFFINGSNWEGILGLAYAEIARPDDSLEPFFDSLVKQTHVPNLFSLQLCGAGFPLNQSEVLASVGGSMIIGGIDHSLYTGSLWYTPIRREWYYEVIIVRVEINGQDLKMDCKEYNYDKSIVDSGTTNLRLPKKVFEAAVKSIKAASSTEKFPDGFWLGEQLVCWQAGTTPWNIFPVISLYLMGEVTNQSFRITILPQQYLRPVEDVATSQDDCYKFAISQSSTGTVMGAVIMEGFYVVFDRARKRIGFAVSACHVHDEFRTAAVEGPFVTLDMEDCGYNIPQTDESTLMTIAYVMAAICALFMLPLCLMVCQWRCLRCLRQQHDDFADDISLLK

`Cc1cc(C)c(NC(=O)CSc2nc3ccc(Nc4nc(N5CCOCC5)nc(N5CCOCC5)n4)cc3s2)c(C)c1`: the inhibition against Beta-secretase 1 [1] turned out to be 82%. Further, the IC50 against Beta-secretase 1 [2] was more than 50 µM.

In turn, `O=C(CSc1nc2ccc(Nc3nc(N4CCOCC4)nc(N4CCOCC4)n3)cc2s1)Nc1cccc(C(F)(F)F)c1` had an inhibition at Beta-secretase 1 [1] of 0%.

With `Cc1cccc(NC(=O)CSc2nc3ccc(Nc4nc(N5CCCC5)nc(N5CCCC5)n4)cc3s2)c1C`, the inhibition at Beta-secretase 1 [1] is 100%. For the same compound, the IC50 at Beta-secretase 1 [2] turned out to be 2.83 µM.

The compound `O=C(CSc1nc2ccc(Nc3nc(N4CCOCC4)nc(N4CCOCC4)n3)cc2s1)NCCOc1ccccc1` came in with an inhibition on Beta-secretase 1 [1] of 0%.

Turning to `COc1ccc(OC)c(NC(=O)CSc2nc3ccc(Nc4nc(N5CCCCC5)nc(N5CCCCC5)n4)cc3s2)c1`, at Beta-secretase 1 [1], the inhibition is 73%. At Beta-secretase 1 [2], the midpoint of inhibition, the IC50, lay at 18 µM.

Consider `O=C(CSc1nc2ccc(Nc3nc(N4CCOCC4)nc(N4CCOCC4)n3)cc2s1)NCc1ccccc1`, for which the inhibition on Beta-secretase 1 [1] turned out to be 50%. At Beta-secretase 1 [2], this compound came in with an IC50 of 50 µM.

In turn, `O=C(CSc1nc2ccc(Nc3nc(N4CCCC4)nc(N4CCCC4)n3)cc2s1)NCc1ccco1` yielded an inhibition against Beta-secretase 1 [1] of 87%. At Beta-secretase 1 [2], half-maximal inhibition (IC50) required 0.69 µM.

With `CCOC(=O)CSc1nc2ccc(Nc3nc(N4CCCC4)nc(N4CCCC4)n3)cc2s1`, on Beta-secretase 1 [1], the inhibition worked out at 100%. The compound also returned an IC50 at Beta-secretase 1 [2] of 1.77 µM.

In turn, `CCOc1ccc(NC(=O)CSc2nc3ccc(Nc4nc(N5CCCCC5)nc(N5CCCCC5)n4)cc3s2)cc1` yielded an inhibition against Beta-secretase 1 [1] of 77%. This compound also gave an IC50 against Beta-secretase 1 [2] of 17.2 µM.

In the case of `O=C(CSc1nc2ccc(Nc3nc(N4CCCC4)nc(N4CCCC4)n3)cc2s1)NCCOc1ccccc1`, the inhibition against Beta-secretase 1 [1] came out at 88%. The same compound registered an IC50 on Beta-secretase 1 [2] of 3 µM.

As for `CCOc1ccc(NC(=O)CSc2nc3ccc(Nc4nc(N5CCOCC5)nc(N5CCOCC5)n4)cc3s2)cc1`, the inhibition against Beta-secretase 1 [1] stood at 100%. This compound also showed an IC50 against Beta-secretase 1 [2] of more than 50 µM.

Compound `O=C(CSc1nc2ccc(Nc3nc(N4CCCC4)nc(N4CCCC4)n3)cc2s1)Nc1ccccc1` yielded an inhibition on Beta-secretase 1 [1] of 100%. This compound showed an IC50 at Beta-secretase 1 [2] of 0.12 µM.

For the compound `O=C(CSc1nc2ccc(Nc3nc(N4CCCC4)nc(N4CCCC4)n3)cc2s1)c1ccccc1`, the inhibition on Beta-secretase 1 [1] was found to be 93%. Besides, at Beta-secretase 1 [2], the half-inhibitory concentration (IC50) was found to be 20 µM.

On Beta-secretase 1 [1], `O=C(CSc1nc2ccc(Nc3nc(N4CCOCC4)nc(N4CCOCC4)n3)cc2s1)N1CCOCC1` registered an inhibition of 16%.

At Beta-secretase 1 [1], `Cc1ccc(CNC(=O)CSc2nc3ccc(Nc4nc(N5CCOCC5)nc(N5CCOCC5)n4)cc3s2)cc1` came in with an inhibition of 0%.

On to `O=C(CSc1nc2ccc(Nc3nc(N4CCOCC4)nc(N4CCOCC4)n3)cc2s1)Nc1ccccc1Cl`, for which, on Beta-secretase 1 [1], the inhibition was 50%. This compound came in with a half-inhibitory concentration (IC50) against Beta-secretase 1 [2] of 50 µM.

Take `CCOC(=O)CSc1nc2ccc(Nc3nc(N4CCOCC4)nc(N4CCOCC4)n3)cc2s1`: the inhibition at Beta-secretase 1 [1] came out at 42%.

The compound `O=C(CSc1nc2ccc(Nc3nc(N4CCCC4)nc(N4CCCC4)n3)cc2s1)NCc1ccccc1` gave an inhibition at Beta-secretase 1 [1] of 83%. The compound also showed a half-inhibitory concentration (IC50) against Beta-secretase 1 [2] of 1.7 µM.

Regarding `O=C(CSc1nc2ccc(Nc3nc(N4CCCCC4)nc(N4CCCCC4)n3)cc2s1)c1ccc(F)cc1`, the inhibition against Beta-secretase 1 [1] is 80%. This compound also returned an IC50 at Beta-secretase 1 [2] of 20 µM.

For the compound `O=C(CSc1nc2ccc(Nc3nc(N4CCOCC4)nc(N4CCOCC4)n3)cc2s1)N1c2ccccc2CCc2ccccc21`, at Beta-secretase 1 [1], the inhibition is 100%. Further, at Beta-secretase 1 [2], the midpoint of inhibition, the IC50, lay at 14.7 µM.

With `O=C(CSc1nc2ccc(Nc3nc(N4CCCCC4)nc(N4CCCCC4)n3)cc2s1)Nc1ccccc1`, the inhibition against Beta-secretase 1 [1] amounted to 58%. Further, the IC50 at Beta-secretase 1 [2] is more than 50 µM.

Compound `Cc1ccccc1NC(=O)CSc1nc2ccc(Nc3nc(N4CCOCC4)nc(N4CCOCC4)n3)cc2s1` had an inhibition at Beta-secretase 1 [1] of 0.5%.
